Source: PubChem BioAssay
KCNQ1 inh – inhibitors of human KCNQ1 channel, primary screen, cell-based, thallium flux, high-throughput; CHO-K1 KCNQ1, FluxOR thallium flux fluorescence; hits give high values; B-score at 10 µM; 310,000 tested, 1.3% active; AID 2642, 2010;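 active = compounds whose thallium flux B-score, printed positive for inhibition, exceeds three library SD while starting fluorescence stays within three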;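 note: channel opened by potassium depolarization with thallium stimulus after 20 min compound exposure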
Target sequence (P51787 whole entry, looked up): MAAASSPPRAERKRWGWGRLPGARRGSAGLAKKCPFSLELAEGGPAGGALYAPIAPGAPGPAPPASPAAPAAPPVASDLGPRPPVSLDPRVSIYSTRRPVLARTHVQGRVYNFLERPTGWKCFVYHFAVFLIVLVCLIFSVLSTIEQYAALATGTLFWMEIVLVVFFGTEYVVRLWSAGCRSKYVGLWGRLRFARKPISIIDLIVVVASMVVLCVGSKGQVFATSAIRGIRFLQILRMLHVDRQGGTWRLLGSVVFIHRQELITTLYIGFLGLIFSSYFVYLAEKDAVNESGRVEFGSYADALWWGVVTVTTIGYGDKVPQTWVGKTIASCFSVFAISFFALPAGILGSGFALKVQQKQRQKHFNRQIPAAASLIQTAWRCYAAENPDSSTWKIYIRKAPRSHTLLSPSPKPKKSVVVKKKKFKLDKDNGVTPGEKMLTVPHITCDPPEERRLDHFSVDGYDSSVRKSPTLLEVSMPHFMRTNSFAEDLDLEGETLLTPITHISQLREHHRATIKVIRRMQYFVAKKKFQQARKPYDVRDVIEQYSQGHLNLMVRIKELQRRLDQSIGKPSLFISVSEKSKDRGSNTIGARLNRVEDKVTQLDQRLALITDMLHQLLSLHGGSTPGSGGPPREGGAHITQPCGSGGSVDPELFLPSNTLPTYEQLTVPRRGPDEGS
KCNK3 block – human KCNK3 channel inhibitors, primary screen, CHO cells, FluxOR thallium flux, B-score; Potassium channel subfamily K member 3 (Homo sapiens), O14649; FluxOR fluorescence; hits give low values; B-score at 10 µM; 340,000 tested, 0.84% active; AID 602410, 2012;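 active = B-score under library mean minus 4 SD, starting fluorescence ratio at most library mean plus 5 SD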;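 note: more negative B-score means stronger inhibition of thallium flux through KCNK3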
KCNK9 inh – KCNK9 potassium channel inhibitors, primary screen, HEK293 cells, thallium flux; Potassium channel subfamily K member 9 (Homo sapiens), Q9NPC2; FluxOR thallium flux fluorescence; hits give low values; B-score at 10 µM; 310,000 tested, 1.2% active; AID 488922, 2010;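 active = ratio B-score over 3 SD below the library mean, with starting fluorescence within 5 SD of its mean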;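 note: negative B-score means less thallium flux so channel inhibition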
Kir21 inh – inhibitors of mouse Kir2.1 inward-rectifier potassium channel. Inward rectifier potassium channel 2 (Mus musculus), P35561. HEK293-Kir2.1, FluxOR thallium flux fluorescence; hits give low values. B-score at 10 µM. 310,000 tested, 0.85% active;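 active = fluorescence ratio B-score at or below minus 3 SD of library scores, with starting-brightness B-score within 2 SD, cut at about -4.2 in these data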;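 note: channel flux triggered by added potassium and thallium sulfate stimulus; B-score of peak minus minimum fluorescence over baseline after thallium stimulus; more negative B-score means stronger Kir2.1 block with less thallium influx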
hERG rescue – hERG rescue from dofetilide block, primary screen, cell-based, CHO-hERG, FluxOR thallium flux, dofetilide IC70. Voltage-gated inwardly rectifying potassium channel KCNH2 (Homo sapiens), Q12809. AID 1511, 2009. dofetilide IC70 present. activation (rescue from dofetilide block), less the hit threshold, % at 10 µM. 310,000 tested, 0.51% active;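 active = activation above the mean of controls blocked by dofetilide plus 5 SD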;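 note: thallium influx through hERG after potassium depolarization seen as dye fluorescence rise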
KCNQ1 pot – potentiators or activators of KCNQ1 channel, primary screen, cell-based, thallium flux, high-throughput | B-score at 10 µM | CHO-K1 KCNQ1, thallium flux FluxOR fluorescence; hits give high values | Potassium voltage-gated channel subfamily KQT member 1 (Homo sapiens), P51787 | 310,000 tested, 0.35% active;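 active = fluorescence ratio B-score, a plate-corrected score, at least three library SD, with initial intensity B-score within 5 SD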
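System: Stable KCNQ1 CHO-K1 line | Incubation: 90 min dye loading and 20 min compound exposure, both at room temperature | Measure: Ratio B score | Medium: Assay buffer for compound exposure, DMSO matched across wells | Compound dosing: Single-concentration screen | Probe or stimulus: K+/Tl+ depolarizing stimulus | Measured by: Kinetic FluxOR fluorescence, 10 s baseline plus 110 s post-stimulus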
* = called active by the depositor; i = inactive; . = no result shown. Hits are enriched below; roughly 3.7% of the tested compounds scored in any of these assays.

SMILES	KCNQ1 inh	KCNK3 block	KCNK9 inh	Kir21 inh	hERG rescue	KCNQ1 pot
CC(C)CCOP(=O)(c1ccccc1)c1ccccc1	i	i	-6.8*	-1.3	-7	i
CC(OC(=O)c1ccc2c(c1)S(=O)(=O)c1ccccc1C2=O)C(N)=O (centres undefined)	i	i	i	0.08	-6	i
COc1ccc(S(=O)(=O)n2nc(-c3cc(OC)c(OC)c(OC)c3)cc2N)cc1OC	.	i	.	.	.	.
COC(=O)c1ccccc1NC(=S)NC(=O)c1ccc2c(c1)OCO2	i	i	i	-1.1	-8	i
Cc1cc(C)c(S(=O)(=O)NCC2CCC(C(=O)NCc3ccccn3)CC2)c(C)c1 (centres undefined)	i	i	i	-1.6	-16	i
Cc1cc(C(=O)OCC(=O)N(C)c2ccccc2)ccc1[N+](=O)[O-]	i	i	i	0.78	-7	i
O=C(N/N=C/c1c(O)n(-c2ccc(Cl)cn2)c(=O)c2ccccc12)c1ccncc1	11*	i	-6.9*	-4.4	-28	i
CCOc1ccc(NC(=O)c2ccccc2NC(=O)c2cccnc2)cc1	i	i	i	1.9	-6	i
Cc1ccc(CN2CCN(/N=C/c3cc(Br)ccc3F)CC2)cc1	i	i	i	0.84	-2	i
Cc1cc(Nc2ccccc2)n(C(=O)c2ccc(Cl)cc2)n1	i	i	-6.6*	-0.31	-7	i
O=C(/C=C\c1cn(-c2ccccc2)nc1-c1ccccc1)Nc1nccs1	i	i	-8*	-1.3	-4	i
Cc1ccc(C)c(N(CC(=O)NCCSCc2ccco2)S(C)(=O)=O)c1	i	i	i	1.2	-3	i
Cc1ccc(C23CC4CC(CC(CN)(C4)C2)C3)cc1	i	i	i	-5.9*	-9	i
CCc1nc2ccccc2n1CC(=O)NC1CCS(=O)(=O)C1 (centres undefined)	.	i	.	.	.	.
Cc1nc(SCC(=O)c2cccs2)c2oc3ccccc3c2n1	10*	i	i	-0.45	-16	i
CCN(Cc1ccccc1)C(=O)COc1ccccc1	i	i	i	0.55	-11	i
COc1ccc(NC(=O)Cc2nnc(SCC(=O)c3ccccc3)n2C)cc1	i	i	i	0.47	-6	i
O=C(O)CN1C(=O)c2cccc(Oc3ccc(Cl)cc3)c2C1=O	i	i	-6.8*	0.1	-8	i
COc1ccc(-c2cc(N)n(S(=O)(=O)c3c(F)c(F)c(F)c(F)c3F)n2)cc1OC	i	-11*	i	-3.3	-36	8*
C/C(=N\N=C(N)N)c1ccc(Cl)c(Cl)c1	i	i	i	-5.3*	-21	i
COc1cc(C2NC(=O)CCC2[N+](=O)[O-])cc(OC)c1OC (centres undefined)	i	i	i	-0.15	-2	i
CC(Oc1ccc(Cl)cc1Cl)C(=O)N(C)c1ccccc1 (centres undefined)	i	i	i	-6.4*	-11	i
CCOCCCNc1nc2c(C)cccn2c(=O)c1/C=C1\SC(=S)N(C(C)CC)C1=O (centres undefined)	7*	i	i	-0.18	-16	i
CCOc1cccc(CNCCO)c1OCc1ccc(Cl)cc1Cl	i	i	i	-6.1*	-10	i
O=C1CCC(/C=C/c2ccccc2)=NN1Cc1ccccc1	i	i	i	0.26	-8	i
SMILES	KCNQ1 inh	KCNK3 block	KCNK9 inh	Kir21 inh	hERG rescue	KCNQ1 pot
O=C(c1ccc(Cl)cc1)N1CCCOC1	i	i	i	-0.27	7.0*	i
Clc1ccc2nc(N3CCNCC3)nc(-c3ccccc3)c2c1	i	i	i	-4.9*	-31	i
CCC(C)Nc1nc(OCC(F)(F)F)nc(OCC(F)(F)F)n1 (centres undefined)	i	i	i	-0.54	-7	i
CCCCn1c(N)c(N(Cc2ccccc2OC)C(=O)c2cc(CC)c(C)s2)c(=O)[nH]c1=O	.	i	.	.	.	.
O=C(CSc1ncn[nH]1)NCCC(c1ccccc1)c1ccccc1	i	i	i	-5.2*	-5	i
O=C(CN1CCCN(S(=O)(=O)c2ccc(Br)s2)CC1)Nc1ccc(Cl)cc1	i	-9.3*	i	1.2	-12	i
CCOC(=O)c1c(NC(=S)Nc2ccc(OC)cc2)sc2c1CCC2	i	i	i	0.67	-17	i
OC(CNCC(c1ccco1)N1CCCCC1)c1ccccc1 (centres undefined)	i	i	i	-2.7	5.9*	i
O=C(NC(=S)Nc1ccccc1)c1ccc(Br)o1	i	i	i	-0.88	4	13*
O=C(COC(=O)c1cccnc1Cl)NCc1ccc2c(c1)OCO2	i	i	i	-0.37	-11	i
CCOC(=O)c1cnn(-c2nc3c(C)cccc3s2)c1C(F)(F)F	i	i	-7.9*	0.96	-10	i
Cc1c(NC(=O)Nc2ccc(Cl)c(Cl)c2)sc(=S)n1C	8*	i	i	2	-11	i
Cc1ccc(N2C(=O)c3cccc4c(N5CCN(C)CC5)ccc(c34)C2=O)c2cccnc12	9*	.	i	-1.2	-21	i
CC(/C=N/n1c(C2CCCCC2)n[nH]c1=S)=C\c1ccccc1	i	i	i	-0.02	-8	21*
COc1ccccc1C1CC(=O)Oc2c(C(C)C)ccc(C)c21 (centres undefined)	.	i	.	.	.	.
COc1ccc(OCC(=O)Nc2ccc3c(c2)nc(CCN2CCN(C)CC2)n3C)cc1	i	i	i	0.76	-7	i
O=S(=O)(Nc1cccc(-n2cnnn2)c1)c1ccccc1	i	i	i	1.7	-10	i
